Among the data in ChEMBL document CHEMBL3576810, “Pentacyclic antibiotics from a tidal mud flat-derived actinomycete” (J Nat Prod, 2015) are MIC and IC50 values, retold here.

The test system of one test is Staphylococcus aureus. In words: Antibacterial activity against Staphylococcus aureus ATCC 25923 incubated for 12 hrs at 37 degC. In kind it is functional. Particulars: ATCC 25923, 12 h. A digest of the protocol: (§1)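 Bacteria grown overnight in LB broth at 37 °C, centrifuged and washed twice in sterile water. DMSO compound stocks serially 2-fold diluted in Plate Count Broth over 50 to 0.8 μg/mL. Inoculum 5 × 10^5 cfu/mL final, 12 h at 37 °C. MIC taken as lowest concentration with no visible growth. Ampicillin reference.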

In another test the test system is Bacillus subtilis. In words: Antibacterial activity against Bacillus subtilis ATCC 6633 incubated for 12 hrs at 37 degC. The test is classed as functional. Particulars: ATCC 6633, 12 h. A digest of the protocol: as §1
A further test has as its system Kocuria rhizophila. The experiment in a line: Antibacterial activity against Kocuria rhizophila NBRC 12708 incubated for 12 hrs at 37 degC. The test is classed as functional. Conditions: NBRC 12708, 12 h. The procedure, abridged: as §1
The next test has as its system Salmonella enterica. In words: Antibacterial activity against Salmonella enterica ATCC 14028 incubated for 12 hrs at 37 degC. The test is classed as functional. Conditions: ATCC 14028, 12 h. A digest of the protocol:
as §1

Another test deals with Proteus hauseri. The experiment in a line: Antibacterial activity against Proteus hauseri NBRC 3851 incubated for 12 hrs at 37 degC. In kind it is functional. Conditions: NBRC 3851, 12 h. A digest of the protocol: as §1
Test [1] is described as follows: Inhibition of Staphylococcus aureus ATCC 6538p sortase A delta24 mutant using H2N-Abz-LPXTG-Dap(Dnp)-NH2 fluorescent substrate incubated for 1 hr by fluorescence based assay. The procedure, abridged:
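Recombinant SrtAΔ24 (24 μg), srtA gene from S. aureus ATCC 6538p. Buffer 50 mM Tris-HCl, 150 mM NaCl, pH 7.5, 5 mM CaCl2, with 1 μg Abz-LPXTG-Dap(Dnp) peptide, 1 mM pentaglycine and compound at several concentrations (0.5% DMSO final). 1 h at 37 °C. Fluorescence read at excitation 317 nm, emission 420 nm. p-Hydroxymercuribenzoic acid positive control.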

The subject of the next test is A549. In words: Cytotoxicity against human A549 cells after 72 hrs by sulforhodamine B assay. Conditions: A549, 72 h. The test is classed as functional, cell-based. A digest of the protocol:
(§2)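 Cells seeded at 3 × 10^4 cells/mL and exposed to a range of compound concentrations at 37 °C, 5% CO2, for 72 h. Fixed with 10% TCA for 1 h, stained with 0.4% SRB in 1% acetic acid, dye dissolved in 10 mM Tris pH 10.0. Survival expressed relative to solvent control; IC50 by nonlinear regression. Etoposide positive control.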

Another test has as its system HCT-116. The experiment in a line: Cytotoxicity against human HCT116 cells after 72 hrs by sulforhodamine B assay. Conditions: HCT-116, 72 h. The test is classed as functional, cell-based. The procedure, abridged: as §2
Test [2] can be described thus: Cytotoxicity against human SNU638 cells after 72 hrs by sulforhodamine B assay. The test is classed as functional, cell-based. Particulars: SNU-638, 72 h. A digest of the protocol: as §2
The test system of the next test is K562. The experiment in a line: Cytotoxicity against human K562 cells after 72 hrs by sulforhodamine B assay. The test is classed as functional, cell-based. Conditions: K562, 72 h. The procedure, abridged: as §2
Test [3] in a line: Cytotoxicity against human SKHEP1 cells after 72 hrs by sulforhodamine B assay. The test is classed as functional, cell-based. Conditions: SK-HEP1, 72 h. The procedure, abridged: as §2
In the next test the test system is MDA-MB-231. The experiment in a line: Cytotoxicity against human MDA-MB-231 cells after 72 hrs by sulforhodamine B assay. The test is classed as functional, cell-based. Particulars: MDA-MB-231, 72 h. The procedure, abridged:
as §2

In a further test the test system is Candida albicans. The experiment in a line: Antifungal activity against Candida albicans ATCC 10231. In kind it is functional. The procedure, abridged:
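C. albicans grown in YPD medium for 48 h at 28 °C, centrifuged and washed twice with sterile water. Cells (5 × 10^4 cells/mL) in potato dextrose broth with test compound in DMSO (0.5% final). DMSO solvent control; amphotericin B positive control.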

The subject of a further test is Aspergillus fumigatus. In words: Antifungal activity against Aspergillus fumigatus HIC 6094. The test is classed as functional. The procedure, abridged: (§3)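 Fungi grown on potato dextrose agar for 2 weeks at 28 °C. Spores harvested, washed twice and suspended at 5 × 10^5 spores/mL, then diluted into potato dextrose broth (5 × 10^4 cells/mL) with test compound in DMSO (0.5% final). DMSO solvent control; amphotericin B positive control.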

Another test relates to Trichophyton rubrum. In words: Antifungal activity against Trichophyton rubrum NBRC 9185. In kind it is functional, organism-based. A digest of the protocol:
as §3

In test [4] the test system is Trichophyton mentagrophytes. In words: Antifungal activity against Trichophyton mentagrophytes IFM 40996. In kind it is functional, organism-based. A digest of the protocol:
as §3

Converted amounts (≈) assume the structure as drawn. The source made the active and inactive calls. No cut-off for these calls is given here.

Regarding `CC1(C)S[C@@H]2[C@H](NC(=O)[C@H](N)c3ccccc3)C(=O)N2[C@H]1C(=O)O` [AMPICILLIN], the MIC with Staphylococcus aureus is 4.5 µM; against Bacillus subtilis, 1.1 µM; with Kocuria rhizophila, 0.6 µM; in the test with Salmonella enterica, 4.5 µM; in the test on Proteus hauseri, less than 0.6 µM.
For Para-Hydroxymercuribenzoic acid, 104000 nM corresponded to half-maximal inhibition in [1] (IC50).
With `COc1ccc2oc3c(O)c4c(c(O)c3c(=O)c2c1O)-c1c(cc(CC(C)=O)c(C(=O)N[C@@](C)(CO)C(=O)O)c1O)CC4`, the IC50 is 1700 nM with A549; 900 nM with HCT-116; 800 nM in [2]; more than 100000 nM in the test on K562; 1900 nM in test [3]; 1200 nM with MDA-MB-231. In [1], the IC50 was 43200 nM. Moreover, the MIC with Staphylococcus aureus is 10.5 µM; in the test on Bacillus subtilis, 0.7 µM; against Kocuria rhizophila, 10.5 µM; in the test on Salmonella enterica, 0.7 µM; against Proteus hauseri, 21.1 µM; with Candida albicans it was 21.1 µM (≈ 12.5 µg/mL). This compound also displayed an MIC in the test on Aspergillus fumigatus of 84.3 µM (≈ 50 µg/mL).
As to `COc1cc([C@@H]2c3cc4c(cc3[C@@H](O[C@@H]3O[C@@H]5CO[C@@H](C)O[C@H]5[C@H](O)[C@H]3O)[C@H]3COC(=O)[C@H]23)OCO4)cc(OC)c1O` [ETOPOSIDE], the IC50 came to 800 nM in the test with A549; 1900 nM with HCT-116; 500 nM in test [2]; 3100 nM in the test on K562; 1100 nM in [3]; 10600 nM with MDA-MB-231.
With `CC(=O)Cc1cc(O)c2c(c1)CCc1c-2cc2c(c1O)C(=O)c1c(O)cc(O)cc1C2=O`, the IC50 is more than 100000 nM in the test with A549; more than 100000 nM with HCT-116; more than 100000 nM in [2]; 18300 nM in the test with K562; more than 100000 nM in test [3]; more than 100000 nM with MDA-MB-231. Also, the MIC in the test on Staphylococcus aureus, against Bacillus subtilis, with Kocuria rhizophila, with Salmonella enterica and in the test on Proteus hauseri was more than 100 µg/mL throughout. In addition, the MIC result (in the test with Candida albicans; in the test with Aspergillus fumigatus; in the test with Trichophyton rubrum; in test [4]) was “inactive” in each case.
